High-throughput results (PubChem BioAssay)
p47phox inh: blocks human p47phox regulatory protein of NADPH oxidases; P14598; inhibition, % at 24.7 µM; p47phox/p22phox peptide binding, fluorescence polarization, 2 h; AID 1274; hit rate 0.53% among 220,000;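 active = inhibition above about 30%, limit read from the data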;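 also: 0% = p47phox with labelled peptide and 100% = labelled peptide alone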
Target sequence (P14598 whole entry, looked up): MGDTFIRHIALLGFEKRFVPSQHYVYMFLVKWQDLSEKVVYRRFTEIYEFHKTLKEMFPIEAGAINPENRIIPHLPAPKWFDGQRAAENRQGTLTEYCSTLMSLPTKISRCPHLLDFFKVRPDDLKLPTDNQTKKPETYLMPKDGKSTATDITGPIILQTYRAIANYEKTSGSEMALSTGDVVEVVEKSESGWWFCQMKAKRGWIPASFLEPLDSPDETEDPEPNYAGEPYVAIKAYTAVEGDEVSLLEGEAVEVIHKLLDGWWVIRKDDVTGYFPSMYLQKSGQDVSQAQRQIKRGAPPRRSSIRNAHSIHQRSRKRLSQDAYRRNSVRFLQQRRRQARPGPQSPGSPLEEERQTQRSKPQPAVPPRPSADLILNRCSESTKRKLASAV
Diaph act CS: diaphorase activation or chemical reduction counter-screen; Diaphorase/resazurin coupled assay, resorufin fluorescence, 16 min; stronger effect = higher value; 1 = vehicle wells, 0 = NADH-free wells; activation factor at 20 µM; hit rate 0.005% among 190,000; AID 1229;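 active = diaphorase activity raised at least twofold by the compound at 20 µM; inactive = activation factor below 2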
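Assay system: bacterial diaphorase enzyme (C. kluyveri) / Input: enzyme 0.07 U/mL final / Medium: 50 mM HEPES pH 7.4 with 4.542 mM MgCl2, 0.005% Tween 20 / Doses: single compound dose of 20 µM, 1% DMSO final / Incubation: 16 min enzyme reaction, ambient temperature / Signal: fluorescence, excitation 544 nm and emission 590 nm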
ABCG2 block: inhibitors of human ABCG2 transporter, ABCB1 counter-screen | inhibition, % at 6.6 µM | Q9UNQ0 | hit rate 0.1% among 190,000 | IgMXP3 cells, JC-1 efflux, flow cytometry;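 active = inhibition above 80%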;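 also: 0% = DMSO and 100% = nicardipine control wells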
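System: two drug-resistant human cell lines, ABCG2 and ABCB1; controls: nicardipine high and DMSO low controls; times: 10 min exposure at 25 °C with rotation, no wash; detection: flow cytometry of retained JC-1 fluorescence; read-out basis: percent efflux inhibition, scaled nicardipine 100% to DMSO 0%; doses: one concentration, 6.6 µM final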
ABCB1 block: blocks JC-1 efflux by human ABCB1 transporter | P08183 | CCRF-Adr cells, flow cytometry | inhibition, % at 6.6 µM | hit rate 0.067% among 190,000 | AID 1326; in the data active = inhibition above about 40%;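 also: 0% = vehicle and 100% = reference inhibitor; higher value means more JC-1 retained so stronger ABCB1 efflux block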
Diaph inh CS: inhibits diaphorase or chemically oxidizes, flagging diaphorase assay artifacts; diaphorase resazurin-to-resorufin fluorescence, NADH, 16 min; bacterial (C. kluyveri) enzyme, not human; inhibition, % at 20 µM; hit rate 0.69% among 190,000;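 active = primary screen inhibition at 20 µM above a set limit, cut at about 50% in these data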;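 also: plate controls were DMSO with full reaction for no effect and wells lacking NADH for full effect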
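Benchmarks: positive control wells lacking NADH, neutral wells with DMSO only. System: bacterial diaphorase enzyme (C. kluyveri). Input: 0.14 U/mL diaphorase, enzyme working solution. Detection: resorufin fluorescence, excitation 544 nm, emission 590 nm. Times: 16-min room-temperature incubation before reading.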
HMGR II inh: E. faecalis class II HMG-CoA reductase inhibition | purified E. faecalis HMGR, NADPH absorbance 340 nm kinetic | inhibition, % at 10 µM | hit rate 0.41% among 190,000;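 active = inhibition above a set limit, the median over all tested compounds plus 3 SD, cut at about 9.5% in these data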;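 also: enzyme runs in reverse so mevalonate oxidation gives rising NADPH absorbance; 0% = complete reaction with DMSO and 100% = background rate lacking mevalonate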
* hit, by the source's call. In the library only some 1.6% were active in any assay of this set; here they are far more common.

`Cc1ccc(/C=C/C(=O)O)cc1S(=O)(=O)NCCCO` gave p47phox inh -8.0, Diaph act CS 0.9, ABCG2 block 3.6, ABCB1 block 0.7, Diaph inh CS 7.7 and HMGR II inh 22.2*.
For Cc1noc(C)c1S(=O)(=O)N1CCC(C(=O)NCCN2CCC(C)CC2)CC1 the results were p47phox inh -11.3, Diaph act CS 0.9, ABCG2 block -0.1, ABCB1 block -0.1, Diaph inh CS 8.8 and HMGR II inh 11.1*.
`COc1cc(NC(=O)c2ccccc2)c(OC)cc1NC(=O)CN1CCCCC1` gave p47phox inh -3.2, Diaph act CS 0.9, ABCG2 block 0.0, ABCB1 block -0.4, Diaph inh CS 7.1 and HMGR II inh 4.8.
Screening COc1ccc([N+](=O)[O-])cc1-n1cccc1 returned p47phox inh -7.9, Diaph act CS 0.9, ABCG2 block 2.7, ABCB1 block 0.3, Diaph inh CS 9.9 and HMGR II inh -0.3.
Screening O/N=C/c1ccc(-c2cc(Cl)ccc2Cl)o1 returned p47phox inh -15.8, Diaph act CS 1, ABCG2 block 4.7, ABCB1 block 0.1, Diaph inh CS -0.7 and HMGR II inh -6.8.
For S=c1nc(-c2ccccc2)oc2c1CCCC2 the results were p47phox inh -1.3, Diaph act CS 0.3, ABCG2 block -0.9, ABCB1 block -0.7, Diaph inh CS 65.0* and HMGR II inh -1.2.
For COC(=O)C1=CN(Cc2cccs2)C=C(C(=O)OC)C1c1cccc(OC)c1OC the results were p47phox inh -16.8, Diaph act CS 0.9, ABCG2 block 9.0, ABCB1 block 2.2, Diaph inh CS 13.9 and HMGR II inh 1.5.
For Cc1cc(C)n2nc(SC(C)C(=O)Nc3ccc(Cl)cn3)nc2n1 (stereo unspecified) the results were p47phox inh -11.2, Diaph act CS 0.3, ABCG2 block 1.8, ABCB1 block 1.0, Diaph inh CS 65.7* and HMGR II inh -4.2.
Cc1cc(C)nc(N2CCCC(C(=O)Nc3nnc(C(C)C)s3)C2)n1 (stereo unspecified) was read as p47phox inh 0.4, Diaph act CS 1, ABCG2 block 4.6, ABCB1 block 0.5, Diaph inh CS 3.9 and HMGR II inh -0.9.
Screening CC1(C)CC(=O)C(C2C3=C(CC(C)(C)CC3=O)Oc3ccccc32)C(=O)C1 (stereo unspecified) returned p47phox inh -5.6.
CC(CCc1ccccc1)NC(=O)COC(=O)c1cc(NS(=O)(=O)c2ccc(Cl)c([N+](=O)[O-])c2)ccc1O (stereo unspecified) was read as p47phox inh -5.2, Diaph act CS 0.8, ABCG2 block -1.9, ABCB1 block -0.3, Diaph inh CS 24.7 and HMGR II inh -5.5.
Screening Cn1c(=O)c(NC2CCCCC2)c2c3c(cccc31)C(=O)c1ccccc1-2 returned p47phox inh -55.6, Diaph act CS 0.6, ABCG2 block 66.0, ABCB1 block 48.3*, Diaph inh CS 44.4 and HMGR II inh 0.8.
Screening COc1cccc(C(=O)OCn2nnc3ccccc3c2=O)c1 returned p47phox inh -22.1, Diaph act CS 0.9, ABCG2 block 1.3, ABCB1 block 0.3, Diaph inh CS 6.6 and HMGR II inh -0.9.
For Nc1nn2cc(-c3ccccc3)nc2c2ccccc12 the results were p47phox inh -17.9, Diaph act CS 0.8, ABCG2 block 2.3, ABCB1 block -0.3, Diaph inh CS 23.2 and HMGR II inh 11.2*.
`Cc1cccc(NC(=O)CSc2nc3nc4c(cc3c(=O)n2-c2ccccc2)CCCC4)c1` gave p47phox inh 14.0, Diaph act CS 0.8, ABCG2 block 2.6, ABCB1 block 5.9, Diaph inh CS 17.9 and HMGR II inh -7.0.
CCn1c(C)nc2cc(C(=O)N/N=C/c3cccc(O)c3O)ccc21 was read as Diaph act CS 0.3, ABCG2 block 0.1, ABCB1 block 0.3, Diaph inh CS 72.4* and HMGR II inh -0.6.
`Cc1sc2ncnc(OCC(=O)Nc3ccc4c(c3)OCCO4)c2c1C` gave p47phox inh -23.8, Diaph act CS 0.9, ABCG2 block 4.9, ABCB1 block 0.7, Diaph inh CS 5.2 and HMGR II inh -5.0.
